# Key:
# [1] = Selectivity index, ratio of IC50 for human MRC5 cells to IC50 for human HT-29 cells; format: toxicity; details: MRC5 cells versus HT-29 cells, read-out: Selectivity Index
# In short: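 Selectivity index: MRC-5 IC50 divided by HT-29 IC50.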
# [2] = Drug uptake in Trypanosoma brucei at 10 uM incubated for 2 hrs by fluorescence based multiplate reader method; format: ADME
# Leishmania major = assay: Antileishmanial activity against Leishmania major (MHOM/IL/80/Friedlin) promastigotes assessed as reduction in parasite growth incubated for 72 hrs by MTT assay; format: functional, organism-based
# In short: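 L. major Friedlin promastigotes, 1×10^6/mL in modified RPMI-1640 with 10% hiFBS, exposed to increasing compound concentrations for 72 h at 28 °C; proliferation read by MTT; IC50 from four-parameter logistic fit versus untreated controls.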
# [3] = Cytotoxicity against human MRC5 cells assessed as reduction in cell viability incubated for 48 hrs by MTT assay; format: toxicity, cell-based
# In short: (§1)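 MTT assay: 5×10^3 cells per well in DMEM with 10% hiFBS (4.5 g/L glucose for HT-29, 1 g/L for MRC-5), exposed to increasing compound concentrations for 48 h at 37 °C. MTT added for 4 h, formazan dissolved in DMSO, absorbance read at 575 nm. IC50 from four-parameter logistic fit.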
# Trypanosoma brucei = assay: Antitrypanosomal activity against Trypanosoma brucei incubated for 72 hrs by alamar blue dye based fluorimetry analysis; format: functional, organism-based
# In short: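 Bloodstream-form T. brucei S16 (Lister 427, MiTat 1.2), 1×10^3 per well in HMI-9 with 20% hiFBS, exposed to increasing compound concentrations for 72 h at 37 °C, 5% CO2. Resazurin then added for 4 h, cells lysed with SDS, fluorescence read at ex 550/em 590 nm. IC50 from four-parameter logistic fit; three independent runs, each in triplicate.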
# HT-29 = assay: Cytotoxicity against human HT-29 cells assessed as reduction in cell viability incubated for 48 hrs by MTT assay; format: functional, cell-based; details: HT-29, 48 h; in short: as §1
# [4] = Drug uptake in human HT-29 cells at 10 uM incubated for 2 hrs by fluorescence based multiplate reader method; format: ADME, cell-based; details: ht-29, 2 h
# In short: (§2)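 225,000 trypsinized cells incubated with 10 μM compound in 0.75 mL medium for 2 h at 37 °C; washed three times with PBS, lysed in 3% SDS and sonicated. NDI fluorescence read at ex 485/em 535 nm, quantified against a calibration curve in cell lysate and normalized to BCA protein. Reported as % of compound added.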
# [5] = Selectivity index, ratio of IC50 for cytotoxicity against human MRC5 cells to IC50 for antitrypanosomal activity against Trypanosoma brucei; format: toxicity, cell-based; details: MRC5 cells versus Trypanosoma brucei, read-out: Selectivity Index
# In short: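 Selectivity index: MRC-5 IC50 divided by T. brucei IC50.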
# [6] = Drug uptake in human MRC5 cells at 10 uM incubated for 2 hrs by fluorescence based multiplate reader method; format: ADME, cell-based; details: mrc5, 2 h; in short: as §2
# [7] = Selectivity index, ratio of IC50 for cytotoxicity against human MRC5 cells to IC50 for antileishmanial activity against Leishmania major (MHOM/IL/80/Friedlin) promastigotes; format: toxicity, cell-based; details: read-out: Selectivity Index
# In short: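 Selectivity index: MRC-5 IC50 divided by L. major promastigote IC50.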
SMILES,selectivity ratio [1],Drug uptake [2],IC50 (Leishmania major),IC50 at 48 h [3],IC50 (Trypanosoma brucei),IC50 (HT-29),Drug uptake [4],selectivity ratio [5],Drug uptake [6],selectivity ratio [7]
O=C1c2ccc3c4c(c(NCc5cn(CCS[C@@H]6O[C@H](CO)[C@@H](O[C@H]7O[C@H](CO)[C@@H](O)[C@H](O)[C@H]7O)[C@H](O)[C@H]6O)nn5)cc(c24)C(=O)N1CCN1CCOCC1)C(=O)N(CCN1CCOCC1)C3=O,> 3.6,6.7%,> 50000 nM,> 50000 nM,3040 nM,13700 nM,3.5%,> 16,3.3%,
CN(C)CCCN1C(=O)c2ccc3c4c(c(NCc5cn(CCO[C@@H]6O[C@H](CO)[C@@H](O)[C@H](O)[C@H]6O)nn5)cc(c24)C1=O)C(=O)N(CCCN(C)C)C3=O,2,,790 nM,920 nM,80 nM,460 nM,,11.5,,1.2
CN(C)CCCN1C(=O)c2ccc3c4c(c(NCc5cn(CCO[C@H]6O[C@H](CO)[C@@H](O)[C@H](O)[C@@H]6O)nn5)cc(c24)C1=O)C(=O)N(CCCN(C)C)C3=O,2.2,8.1%,300 nM,950 nM,50 nM,430 nM,,19,,3.2
O=C1c2ccc3c4c(c(NCc5cn(CCS[C@H]6O[C@H](CO)[C@@H](O)[C@H](O)[C@@H]6O)nn5)cc(c24)C(=O)N1CCN1CCOCC1)C(=O)N(CCN1CCOCC1)C3=O,6.7,3.2%,21700 nM,22600 nM,730 nM,3390 nM,,31,,1.1
CN(C)CCCN1C(=O)c2ccc3c4c(c(NCc5cn(CCS[C@H]6O[C@H](CO)[C@@H](O)[C@H](O)[C@@H]6O)nn5)cc(c24)C1=O)C(=O)N(CCCN(C)C)C3=O,3.2,6.1%,1520 nM,2780 nM,80 nM,880 nM,,34.7,,1.8
O=C1c2ccc3c4c(c(NCc5cn(CCO[C@@H]6O[C@H](CO)[C@@H](O)[C@H](O)[C@H]6O)nn5)cc(c24)C(=O)N1CCN1CCOCC1)C(=O)N(CCN1CCOCC1)C3=O,4.5,,10500 nM,7860 nM,310 nM,1750 nM,,25.3,,0.7
O=C1c2ccc3c4c(c(NCc5cn(CCO[C@@H]6O[C@H](CO)[C@@H](O[C@H]7O[C@H](CO)[C@@H](O)[C@H](O)[C@H]7O)[C@H](O)[C@H]6O)nn5)cc(c24)C(=O)N1CCN1CCOCC1)C(=O)N(CCN1CCOCC1)C3=O,> 3.8,6.1%,> 50000 nM,> 50000 nM,3320 nM,13000 nM,3.2%,> 15,0.8%,
CN(C)CCCN1C(=O)c2ccc3c4c(c(NCc5cn(CCS[C@@H]6O[C@H](CO)[C@@H](O)[C@H](O)[C@H]6O)nn5)cc(c24)C1=O)C(=O)N(CCCN(C)C)C3=O,3.7,,1380 nM,2750 nM,50 nM,750 nM,,55,,2
O=C1c2ccc3c4c(c(NCc5cn(CCO[C@H]6O[C@H](CO)[C@@H](O)[C@H](O)[C@@H]6O)nn5)cc(c24)C(=O)N1CCN1CCOCC1)C(=O)N(CCN1CCOCC1)C3=O,3.6,4.2%,> 50000 nM,30500 nM,2100 nM,8520 nM,,14.5,,
O=C1c2ccc3c4c(c(NCc5cn(CCS[C@@H]6O[C@H](CO)[C@@H](O)[C@H](O)[C@H]6O)nn5)cc(c24)C(=O)N1CCN1CCOCC1)C(=O)N(CCN1CCOCC1)C3=O,1.2,,30200 nM,35700 nM,1180 nM,28900 nM,,30.3,,1.2

# Reference: ChEMBL document CHEMBL5154742, “Thiosugar naphthalene diimide conjugates: G-quadruplex ligands with antiparasitic and anticancer activity” (Eur J Med Chem, 2022)
